# Source: ChEMBL document CHEMBL2424551, “Synthesis, in vitro evaluation and molecular modelling of naphthalimide analogue as anticancer agents” (2013)
# The source made the active and inactive calls. The rule behind the calls is not given here.
# Key:
# Type in all cases: functional
# T47D = assay: Growth inhibition of human T47D cells at 10 uM after 48 hrs by SRB assay; conditions: read-out: GI
# Procedure, shortened: (§1)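 NCI 60-cell-line screen with a single 10 µM dose. Cells are grown in RPMI 1640 with 5% FBS and 2 mM L-glutamine, plated at 5000–40,000 cells/well according to doubling time, and preincubated 24 h at 37 °C, 5% CO2; time-zero plates are TCA-fixed at that point. Drug exposure is 48 h. Adherent cells are fixed with cold TCA, stained with 0.4% SRB in 1% acetic acid and read at 515 nm. Percent growth is calculated relative to time-zero and untreated controls and reported as GI%.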
# COLO 205 = assay: Growth inhibition of human COLO205 cells at 10 uM after 48 hrs by SRB assay; conditions: COLO 205, 48 h, read-out: GI
# Procedure, shortened: (§2)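 Cells grown in RPMI 1640 with 5% FBS and 2 mM L-glutamine, plated at 5000–40,000 cells/well by doubling time and preincubated 24 h (37 °C, 5% CO2); a time-zero plate is TCA-fixed. Single dose added, then 48 h incubation. Fixed with cold TCA, stained with 0.4% SRB, dye solubilized in 10 mM Tris base, absorbance at 515 nm; percent growth vs time-zero and untreated control.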
# HCT-15 = assay: Growth inhibition of human HCT15 cells at 10 uM after 48 hrs by SRB assay; conditions: HCT-15, 48 h, read-out: GI; procedure, shortened: as §2
# UACC-62 = assay: Growth inhibition of human UACC62 cells at 10 uM after 48 hrs by SRB assay; conditions: UACC-62, 48 h, read-out: GI; procedure, shortened: as §1
# 786-0 = assay: Growth inhibition of human 786-0 cells at 10 uM after 48 hrs by SRB assay; conditions: 786-0, 48 h, read-out: GI; procedure, shortened: as §2
# RXF 393 = assay: Growth inhibition of human RXF393 cells at 10 uM after 48 hrs by SRB assay; conditions: RXF 393, 48 h, read-out: GI; procedure, shortened: as §2
# DU-145 = assay: Growth inhibition of human DU145 cells at 10 uM after 48 hrs by SRB assay; conditions: DU-145, 48 h, read-out: GI; procedure, shortened: as §2
# LOX IMVI = assay: Growth inhibition of human LOXIMVI cells at 10 uM after 48 hrs by SRB assay; conditions: read-out: GI; procedure, shortened: as §2
# IGROV-1 = assay: Growth inhibition of human IGROV1 cells at 10 uM after 48 hrs by SRB assay; conditions: IGROV-1, 48 h, read-out: GI; procedure, shortened: as §2
# M14 = assay: Growth inhibition of human M14 cells at 10 uM after 48 hrs by SRB assay; conditions: M14, 48 h, read-out: GI; procedure, shortened: as §2
# NCI-H522 = assay: Growth inhibition of human NCI-H522 cells at 10 uM after 48 hrs by SRB assay; conditions: NCI-H522, 48 h, read-out: GI; procedure, shortened: as §2
# SK-OV-3 = assay: Growth inhibition of human SKOV3 cells at 10 uM after 48 hrs by SRB assay; conditions: SK-OV-3, 48 h, read-out: GI; procedure, shortened: as §1
# HT-29 = assay: Growth inhibition of human HT-29 cells at 10 uM after 48 hrs by SRB assay; conditions: HT-29, 48 h, read-out: GI; procedure, shortened: as §2
# MDA-MB-468 = assay: Growth inhibition of human MDA-MB-468 cells at 10 uM after 48 hrs by SRB assay; procedure, shortened: as §2
# SK-MEL-5 = assay: Growth inhibition of human SK-MEL-5 cells at 10 uM after 48 hrs by SRB assay; conditions: SK-MEL-5, 48 h, read-out: GI; procedure, shortened: as §2
# Hs-578T = assay: Growth inhibition of human Hs578T cells at 10 uM after 48 hrs by SRB assay; conditions: read-out: GI; procedure, shortened: as §2
# [1] = Growth inhibition of human NCI-ADR-RES cells at 10 uM after 48 hrs by SRB assay; conditions: read-out: GI; procedure, shortened: as §2
# SF-268 = assay: Growth inhibition of human SF268 cells at 10 uM after 48 hrs by SRB assay; conditions: SF-268, 48 h, read-out: GI; procedure, shortened: as §2
# TK-10 = assay: Growth inhibition of human TK10 cells at 10 uM after 48 hrs by SRB assay; conditions: TK-10, 48 h, read-out: GI; procedure, shortened: as §1
# OVCAR-8 = assay: Growth inhibition of human OVCAR8 cells at 10 uM after 48 hrs by SRB assay; conditions: OVCAR-8, 48 h, read-out: GI; procedure, shortened: as §2
# KM12 = assay: Growth inhibition of human KM12 cells at 10 uM after 48 hrs by SRB assay; conditions: KM12, 48 h, read-out: GI; procedure, shortened: as §2
# A549 = assay: Growth inhibition of human A549 cells at 10 uM after 48 hrs by SRB assay; conditions: A549, 48 h, read-out: GI; procedure, shortened: as §2
# SK-MEL-28 = assay: Growth inhibition of human SK-MEL-28 cells at 10 uM after 48 hrs by SRB assay; conditions: SK-MEL-28, 48 h, read-out: GI; procedure, shortened: as §2
# OVCAR-3 = assay: Growth inhibition of human OVCAR3 cells at 10 uM after 48 hrs by SRB assay; conditions: OVCAR-3, 48 h, read-out: GI; procedure, shortened: as §2
# OVCAR-4 = assay: Growth inhibition of human OVCAR4 cells at 10 uM after 48 hrs by SRB assay; conditions: OVCAR-4, 48 h, read-out: GI; procedure, shortened: as §2
Structure (SMILES),inhibition of growth at 10 µM (T47D) [%],inhibition of growth at 10 µM (COLO 205) [%],inhibition of growth at 10 µM (HCT-15) [%],inhibition of growth at 10 µM (UACC-62) [%],inhibition of growth at 10 µM (786-0) [%],inhibition of growth at 10 µM (RXF 393) [%],inhibition of growth at 10 µM (DU-145) [%],inhibition of growth at 10 µM (LOX IMVI) [%],inhibition of growth at 10 µM (M14) [%],inhibition of growth at 10 µM (NCI-H522) [%],inhibition of growth at 10 µM (SK-OV-3) [%],inhibition of growth at 10 µM (HT-29) [%],inhibition of growth at 10 µM (SK-MEL-5) [%],inhibition of growth at 10 µM (Hs-578T) [%],inhibition of growth at 10 µM [1] [%],inhibition of growth at 10 µM (SF-268) [%],inhibition of growth at 10 µM (OVCAR-8) [%],inhibition of growth at 10 µM (KM12) [%],inhibition of growth at 10 µM (A549) [%],inhibition of growth at 10 µM (SK-MEL-28) [%],also measured
O=c1c2cccc3c(Nc4ccc(Br)cn4)ccc(c32)c2nc3ccccc3n12,81.6,< 20,28,< 20,< 20,< 20,< 20,< 20,< 20,< 20,< 20,< 20,23.8,< 20,< 20,< 20,< 20,22.8,< 20,27.1,inhibition of growth at 10 µM (IGROV-1): 51.1%; growth inhibition (GI) (MDA-MB-468): Active; inhibition of growth at 10 µM (TK-10): 21.9%; inhibition of growth at 10 µM (OVCAR-3): < 20%; inhibition of growth at 10 µM (OVCAR-4): 46.3%
O=c1c2cccc3c(NC4CCCCC4)ccc(c32)c2nc3ccccc3n12,67.5,24.4,25.2,< 20,< 20,< 20,< 20,26.6,< 20,38.5,< 20,23.1,33.9,< 20,< 20,< 20,< 20,< 20,33.5,< 20,inhibition of growth at 10 µM (IGROV-1): 58.8%; growth inhibition (GI) (MDA-MB-468): Active; inhibition of growth at 10 µM (TK-10): 22.6%; inhibition of growth at 10 µM (OVCAR-3): < 20%; inhibition of growth at 10 µM (OVCAR-4): < 20%
O=c1c2cccc3c(Nc4ccc(F)cc4)ccc(c32)c2nc3ccccc3n12,76.6,< 20,28.9,32.2,< 20,< 20,< 20,< 20,< 20,< 20,< 20,< 20,29.6,26.4,< 20,< 20,< 20,25.6,< 20,< 20,growth inhibition (GI) (MDA-MB-468): Active; inhibition of growth at 10 µM (TK-10): 24.7%; inhibition of growth at 10 µM (OVCAR-3): < 20%; inhibition of growth at 10 µM (OVCAR-4): 24%
O=c1c2cccc3c(NCCO)ccc(c32)c2nc3ccccc3n12,31.7,< 20,< 20,23.6,< 20,< 20,< 20,< 20,< 20,< 20,< 20,< 20,20.2,< 20,< 20,< 20,< 20,< 20,< 20,< 20,"inhibition of growth at 10 µM (IGROV-1): 63.5%; inhibition of growth at 10 µM (MDA-MB-468; MDA-MB-468, 48 h, read-out: GI): 81.1%; inhibition of growth at 10 µM (TK-10): < 20%; inhibition of growth at 10 µM (OVCAR-3): < 20%; inhibition of growth at 10 µM (OVCAR-4): < 20%"
O=c1c2cccc3c(Nc4ccccn4)ccc(c32)c2nc3ccccc3n12,53.4,29,40.8,35.7,< 20,< 20,< 20,30.4,< 20,43.4,< 20,35.4,48.2,< 20,25.4,< 20,24.6,25.2,29.1,< 20,inhibition of growth at 10 µM (IGROV-1): 43.4%; growth inhibition (GI) (MDA-MB-468): Active; inhibition of growth at 10 µM (TK-10): 34.2%; inhibition of growth at 10 µM (OVCAR-3): 30%; inhibition of growth at 10 µM (OVCAR-4): 30.9%
CCCCNc1ccc2c3c1cccc3c(=O)n1c3ccccc3nc21,64.3,< 20,23.8,< 20,< 20,< 20,< 20,24.1,< 20,28.1,< 20,< 20,24.5,< 20,< 20,< 20,< 20,22.3,23.4,< 20,inhibition of growth at 10 µM (IGROV-1): 58.2%; growth inhibition (GI) (MDA-MB-468): Active; inhibition of growth at 10 µM (TK-10): 29.8%; inhibition of growth at 10 µM (OVCAR-3): < 20%; inhibition of growth at 10 µM (OVCAR-4): < 20%
O=c1c2cccc3c(Nc4c(F)cccc4F)ccc(c32)c2nc3ccccc3n12,47.3,< 20,24.5,< 20,< 20,< 20,< 20,< 20,< 20,< 20,< 20,< 20,< 20,< 20,< 20,< 20,< 20,21.1,< 20,< 20,inhibition of growth at 10 µM (IGROV-1): 46.6%; growth inhibition (GI) (MDA-MB-468): Active; inhibition of growth at 10 µM (OVCAR-3): < 20%; inhibition of growth at 10 µM (OVCAR-4): < 20%
